Results: ChEMBL document CHEMBL1781959, “Synthesis and in vitro antitumor activity of substituted quinazoline and quinoxaline derivatives: search for anticancer agent” (Eur J Med Chem, 2011)

What was measured:
Format in all cases: functional
[1] = tested on: DU-145; test: Anticancer activity against human DU145 cells assessed as cell growth promotion at 10^-5 M after 48 hrs by SRB assay relative to control
[2] = tested on: NCI-H322M; test: Anticancer activity against human NCI-H322M cells assessed as cell growth promotion at 10^-5 M after 48 hrs by SRB assay relative to control
[3] = tested on: Malme-3M; test: Anticancer activity against human MALME-3M cells assessed as cell growth promotion at 10^-5 M after 48 hrs by SRB assay relative to control
[4] = tested on: MOLT-4; test: Anticancer activity against human MOLT4 cells assessed as cell growth promotion at 10^-5 M after 48 hrs by SRB assay relative to control
[5] = tested on: OVCAR-3; test: Anticancer activity against human OVCAR3 cells assessed as cell growth promotion at 10^-5 M after 48 hrs by SRB assay relative to control
[6] = tested on: NCI-H23; test: Anticancer activity against human NCI-H23 cells assessed as cell growth promotion at 10^-5 M after 48 hrs by SRB assay relative to control
[7] = tested on: NCI-H460; test: Anticancer activity against human NCI-H460 cells assessed as cell growth promotion at 10^-5 M after 48 hrs by SRB assay relative to control
[8] = tested on: OVCAR-8; test: Anticancer activity against human OVCAR8 cells assessed as cell growth promotion at 10^-5 M after 48 hrs by SRB assay relative to control
[9] = tested on: EKVX; test: Anticancer activity against human EKVX cells assessed as cell growth promotion at 10^-5 M after 48 hrs by SRB assay relative to control
[10] = tested on: TK-10; test: Anticancer activity against human TK10 cells assessed as cell growth promotion at 10^-5 M after 48 hrs by SRB assay relative to control
[11] = tested on: SF-295; test: Anticancer activity against human SF295 cells assessed as cell growth promotion at 10^-5 M after 48 hrs by SRB assay relative to control
[12] = tested on: HL-60(TB); test: Anticancer activity against human HL-60(TB) cells assessed as cell growth promotion at 10^-5 M after 48 hrs by SRB assay relative to control
Outline: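 NCI-60 single-dose screen: compound at 10^-5 M, 48 h at 37 °C, 5% CO2; cells grown in RPMI 1640 with 5% FBS and 2 mM L-glutamine, pre-incubated 24 h before dosing. Adherent cells fixed with cold TCA; endpoint is sulforhodamine B protein staining. Percent growth of treated cells is reported relative to untreated control.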

[13] = tested on: KM12; test: Anticancer activity against human KM12 cells assessed as cell growth promotion at 10^-5 M after 48 hrs by SRB assay relative to control
[14] = tested on: MDA-MB-468; test: Anticancer activity against human MDA-MB-468 cells assessed as cell growth promotion at 10^-5 M after 48 hrs by SRB assay relative to control
[15] = tested on: OVCAR-5; test: Anticancer activity against human OVCAR5 cells assessed as cell growth promotion at 10^-5 M after 48 hrs by SRB assay relative to control
[16] = tested on: SK-OV-3; test: Anticancer activity against human SKOV3 cells assessed as cell growth promotion at 10^-5 M after 48 hrs by SRB assay relative to control
[17] = Anticancer activity against human Hs 578T cells assessed as cell growth promotion at 10^-5 M after 48 hrs by SRB assay relative to control
[18] = tested on: K562; test: Anticancer activity against human K562 cells assessed as cell growth promotion at 10^-5 M after 48 hrs by SRB assay relative to control
[19] = tested on: SK-MEL-28; test: Anticancer activity against human SK-MEL-28 cells assessed as cell growth promotion at 10^-5 M after 48 hrs by SRB assay relative to control
[20] = tested on: IGROV-1; test: Anticancer activity against human IGROV1 cells assessed as cell growth promotion at 10^-5 M after 48 hrs by SRB assay relative to control
[21] = tested on: SF-268; test: Anticancer activity against human SF268 cells assessed as cell growth promotion at 10^-5 M after 48 hrs by SRB assay relative to control
[22] = tested on: SF-539; test: Anticancer activity against human SF539 cells assessed as cell growth promotion at 10^-5 M after 48 hrs by SRB assay relative to control
[23] = tested on: A549; test: Anticancer activity against human A549 cells assessed as cell growth promotion at 10^-5 M after 48 hrs by SRB assay relative to control
[24] = tested on: 786-0; test: Anticancer activity against human 786-0 cells assessed as cell growth promotion at 10^-5 M after 48 hrs by SRB assay relative to control
[25] = tested on: HOP-62; test: Anticancer activity against human HOP62 cells assessed as cell growth promotion at 10^-5 M after 48 hrs by SRB assay relative to control
[26] = tested on: NCI/ADR-RES; test: Anticancer activity against human NCI/ADR-RES cells assessed as cell growth promotion at 10^-5 M after 48 hrs by SRB assay relative to control
[27] = tested on: MDA-MB-231; test: Anticancer activity against human MDA-MB-231 cells assessed as cell growth promotion at 10^-5 M after 48 hrs by SRB assay relative to control
[28] = tested on: SW-620; test: Anticancer activity against human SW620 cells assessed as cell growth promotion at 10^-5 M after 48 hrs by SRB assay relative to control
[29] = tested on: HCT-116; test: Anticancer activity against human HCT116 cells assessed as cell growth promotion at 10^-5 M after 48 hrs by SRB assay relative to control
[30] = tested on: UACC-62; test: Anticancer activity against human UACC62 cells assessed as cell growth promotion at 10^-5 M after 48 hrs by SRB assay relative to control
[31] = tested on: A498; test: Anticancer activity against human A498 cells assessed as cell growth promotion at 10^-5 M after 48 hrs by SRB assay relative to control
[32] = tested on: T47D; test: Anticancer activity against human T47D cells assessed as cell growth promotion at 10^-5 M after 48 hrs by SRB assay relative to control
[33] = tested on: HCC 2998; test: Anticancer activity against human HCC2998 cells assessed as cell growth promotion at 10^-5 M after 48 hrs by SRB assay relative to control
[34] = tested on: PC-3; test: Anticancer activity against human PC3 cells assessed as cell growth promotion at 10^-5 M after 48 hrs by SRB assay relative to control
[35] = tested on: MCF7; test: Anticancer activity against human MCF7 cells assessed as cell growth promotion at 10^-5 M after 48 hrs by SRB assay relative to control
[36] = tested on: SK-MEL-5; test: Anticancer activity against human SK-MEL-5 cells assessed as cell growth promotion at 10^-5 M after 48 hrs by SRB assay relative to control
[37] = tested on: LOX IMVI; test: Anticancer activity against human LOXIMVI cells assessed as cell growth promotion at 10^-5 M after 48 hrs by SRB assay relative to control
[38] = tested on: COLO 205; test: Anticancer activity against human COLO205 cells assessed as cell growth promotion at 10^-5 M after 48 hrs by SRB assay relative to control

Structure (SMILES)	Activity [1] [%]	Activity [2] [%]	Activity [3] [%]	Activity [4] [%]	Activity [5] [%]	Activity [6] [%]	Activity [7] [%]	Activity [8] [%]	Activity [9] [%]	Activity [10] [%]	Activity [11] [%]	Activity [12] [%]	Activity [13] [%]	Activity [14] [%]	Activity [15] [%]	Activity [16] [%]	Activity [17] [%]	Activity [18] [%]	Activity [19] [%]	Activity [20] [%]	other results
NS(=O)(=O)c1ccc(NC(=O)c2ccccc2NC(=O)c2ccco2)cc1	113	119.5	118.8	87.33	108	110.8	115.5	103	97.23	102	103.8	93.06	108.4	106	99.82	110	118	95.39	107.1	117	Activity [21]: 98.43%; Activity [22]: 86.82%; Activity [23]: 106.3%; Activity [24]: 108%; Activity [25]: 106%; Activity [26]: 111%; Activity [27]: 102%; Activity [28]: 101.9%; Activity [29]: 109.7%; Activity [30]: 107%; Activity [31]: -23%; Activity [32]: 103%; Activity [33]: 103.3%; Activity [34]: 118%; Activity [35]: 95.61%; Activity [36]: 108.4%; Activity [37]: 101.6%
N#Cc1ccc(/C=C/c2ccc(NC(=O)c3ccccc3NC(=O)c3ccco3)cc2)cc1	104	102	108	99.1	107	94.62	116	106	88.81	126	114	84.98	107	108	105	111	100	94.72	113	110	Activity [21]: 104%; Activity [22]: 102%; Activity [23]: 101%; Activity [24]: 115%; Activity [25]: 111%; Activity [26]: 109%; Activity [27]: 94.46%; Activity [28]: 106%; Activity [29]: 103%; Activity [30]: 99%; Activity [38]: 124%; Activity [31]: 94.62%; Activity [32]: 103%; Activity [33]: 105%; Activity [34]: 109%; Activity [35]: 98.4%; Activity [36]: 103%; Activity [37]: 109%
